What all share (type): ADME, organism-based
The test system of one data set is Rattus norvegicus. As to the kind of experiment: Biodistribution in LPS-treated Sprague-Dawley rat small intestine at 0.19 nmol, iv by gamma counting. To be noted: in vivo. A digest of the protocol:
(§1)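 Male Sprague-Dawley rats were given intratracheal LPS (E. coli O127:B8, 5.0 mg/kg in 50 μL saline) or 50 μL saline vehicle 24 h before tracer. [11C]Radioligand (16 MBq/200 μL, 0.19 nmol) in saline was injected via the tail vein. Rats were killed at 30 min (n = 4 per group). Tissues were weighed and gamma-counted, expressed as decay-corrected %ID/g.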

Data set [1] deals with Lung. Description: Drug uptake in Sprague-Dawley rat lung at 0.15 nmol, iv pretreated with unlabeled AC-5216 by PET scanning. As to conditions: in vivo; call rule not given here. An outline of the steps:
(§2)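 Male Sprague-Dawley rats (6–8 weeks old), isoflurane-anesthetized, prone. ROIs on lung, heart, kidney, liver, small intestine and cardiac blood pool. Uptake decay-corrected to injection time and expressed as SUV (body-weight normalized). n = 4, mean ± SD.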

Data set [2] can be described thus: Metabolic stability in Sprague-Dawley rat lung assessed as unchanged compound at 0.32 nmol, iv after 30 mins by analytical radio- HPLC. As to conditions: read-out: Stability.
The test system of the next data set is Heart. As to the kind of experiment: Biodistribution in Sprague-Dawley rat heart at 0.19 nmol, iv by gamma counting. To be noted: in vivo. A digest of the protocol: as §1
For data set [3], the system named is Kidney. Description: Biodistribution in Sprague-Dawley rat kidney at 0.19 nmol, iv by gamma counting. To be noted: in vivo. A digest of the protocol:
as §1

The test system of data set [4] is Lung. Description: Drug uptake in Sprague-Dawley rat lung at 0.15 nmol, iv pretreated with unlabeled (R)-PK11195 by PET scanning. As to conditions: in vivo. An outline of the steps: as §2
Data set [5] relates to Blood. Description: Drug uptake in Sprague-Dawley rat cardiac blood pool at 0.15 nmol, iv after 2 mins by PET scanning. To be noted: in vivo. An outline of the steps:
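Isoflurane-anesthetized male Sprague-Dawley rats lay prone and received an iv bolus of [11C]radioligand in 200 μL. 3D list-mode emission scans ran 30 min from injection. Regions of interest were drawn on the organs and cardiac blood pool. Uptake was decay-corrected to injection time and expressed as SUV (normalized to injected radioactivity and body weight). Values are mean of n = 4.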

Data set [6] is described as follows: Metabolic stability in Sprague-Dawley rat liver assessed as unchanged compound at 0.32 nmol, iv after 30 mins by analytical radio- HPLC. To be noted: read-out: Stability.
The test system of data set [7] is Blood. Description: Biodistribution in Sprague-Dawley rat blood at 0.19 nmol, iv by gamma counting. As to conditions: in vivo. An outline of the steps: as §1
Data set [8] concerns Blood. As to the kind of experiment: Biodistribution in LPS-treated Sprague-Dawley rat blood at 0.19 nmol, iv by gamma counting. To be noted: in vivo. A digest of the protocol: as §1
A further data set has as its system Liver. Description: Drug uptake in Sprague-Dawley rat liver at 0.15 nmol, iv pretreated with unlabeled (R)-PK11195 measured after 27.5 mins by PET scanning relative to control. To be noted: in vivo. A digest of the protocol:
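Male Sprague-Dawley rats, 6-8 weeks old, under isoflurane, prone. An unlabeled TSPO blocking ligand (3.0 mg/kg) was injected 1 min before the iv radioligand (16-18 MBq/200 μL). A liver ROI was decay-corrected and expressed as SUV normalized to injected activity and body weight. The 27.5-min value was compared with unblocked controls; n = 4.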

For data set [9], the system named is Lung. As to the kind of experiment: Biodistribution in Sprague-Dawley rat lung at 0.19 nmol, iv by gamma counting. As to conditions: in vivo. A digest of the protocol: as §1
The next data set relates to Pancreas. Description: Biodistribution in LPS-treated Sprague-Dawley rat pancreas at 0.19 nmol, iv by gamma counting. As to conditions: in vivo. A digest of the protocol: as §1
The test system of data set [10] is Kidney. As to the kind of experiment: Drug uptake in Sprague-Dawley rat kidney at 0.15 nmol, iv up to 30 mins by PET scanning. As to conditions: in vivo, 0.5 h. A digest of the protocol:
as §2

The structures appear in SMILES notation.

For `CCN(Cc1ccncc1)C(=O)Cn1c(=O)n([11CH3])c2cnc(-c3ccccc3)nc21`, the Drug uptake is given as 2.68 % ID/g in the data set on Rattus norvegicus; “Not Active” with Lung [1]; 2.1 % ID/g in the data set with Heart; 1.78 % ID/g in the data set with Kidney [3]; “Not Active” with Lung [4]; 0.06 % ID/g in the data set with Blood [7]. Also, the Drug uptake with Blood [8] was 0.08 % ID/g; in the data set with Lung [9], 1.65 % ID/g; in the data set with Pancreas, 0.37 % ID/g; in the data set on Kidney [10], “Active”. Besides, the remaining at 0.5 h in [2] amounted to 92.1%; in [6], 43.6%. This compound also gave an SUV with Blood [5] of 3. In the data set on Liver, the “fold change (FC)” value came out at 1.5.

The record behind these values is ChEMBL document CHEMBL2203116, “Synthesis and evaluation of novel carbon-11 labeled oxopurine analogues for positron emission tomography imaging of translocator protein (18 kDa) in peripheral organs” (J Med Chem, 2011).
